Laboratory results published in paper PMC8259413 (Biochemistry, 2015).

What was measured:
[1] = biological target: Pol β binary complex (Pol β/sngDNA) (Rattus norvegicus, UniProt P06766); format: binding; details: for ΔH of binding (ITC) / ΔS of binding (ITC): binding to Pol β binary complex, 23 °C
Procedure, shortened: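 Binary complex formed with 20-mer single-nucleotide-gapped duplex DNA (DNA:protein ~1.5:1). Ligands were nonhydrolyzable α,β-imido dNTP analogues, titrated in matched buffer (50 mM HEPES, 100 mM NaCl, 5 mM MgCl₂, 2 mM DTT, pH 7.4) at 1000 rpm with 250 s between injections. Matching analogue: 0.2 mM into 0.013 mM complex. Mismatching analogue: 6 mM into 0.106 mM complex.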

[2] = biological target: binary Pol β complex (Pol β/sngDNA) (Homo sapiens, UniProt P06746); assay: NMR lineshape analysis; format: binding, rat
Procedure, shortened: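 It was titrated with Mg²⁺-containing nonhydrolyzable matching (0–2:1) or mismatching (0.15–4.6:1) dNTP analogue, followed by ¹H–¹⁵N TROSY/HSQC. Resonances resolved in both dimensions throughout were fitted to a two-state model for koff and KD.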

Row | SMILES | ΔH of binding (ITC) [1] | ΔS of binding (ITC) [1] | koff (NMR lineshape analysis) ([2]; two-state model, global fit of nine residues, 23 °C) | fold weaker binding than the matching nucleotide ([1]; based upon ITC data) | fold greater koff than that measured for the matching nucleotide ([2]; NMR line shape data) | kex of nucleotide binding/dissociation within the binding cavity ([2]; in the presence of 3.0 mM dApNHpp, estimated)
1 | Nc1ccn([C@H]2C[C@H](O)[C@@H](COP(=O)(O)NP(=O)(O)OP(=O)(O)O)O2)c(=O)n1 [dCpNHpp, 2′-Deoxycytidine-5′-[(α,β)-imido]triphosphate] | 22.2 ± 0.24 kcal/mol | 432 ± 5 J/mol−K | 5.1 s⁻¹ | – | – | –
2 | Nc1ncnc2c1ncn2[C@H]1C[C@H](O)[C@@H](COP(=O)(O)NP(=O)(O)OP(=O)(O)O)O1 [dApNHpp, 2′-deoxyadenosine-5′[(α,β)-imido]triphosphate] | 8.84 ± 2.2 kcal/mol | 195 ± 32 J/mol−K | – | approximately 300 fold | approximately 50 fold | ~7000 s⁻¹
